Legend:
Format in all cases: functional
[1] = cells; conditions: Homo sapiens, Cancer cell lines
[2] = system: HOP-62; assay: Growth inhibition of human HOP62 cells at 10 uM relative to control; conditions: values are per cent of control
Outline: (§1)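 Single-dose preliminary screen in the NCI human cancer cell line panel, run by the NIH. Percent inhibition of cell line growth was calculated by comparison with untreated samples.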

[3] = system: M14; assay: Growth inhibition of human M14 cells at 10 uM relative to control; conditions: values are per cent of control
Outline: as §1

[4] = system: ACHN; assay: Growth inhibition of human ACHN cells at 10 uM relative to control; conditions: values are per cent of control
Outline: as §1

[5] = system: NCI-H23; assay: Growth inhibition of human NCI-H23 cells at 10 uM relative to control; conditions: values are per cent of control
Outline: as §1

[6] = system: A549; assay: Growth inhibition of human A549 cells at 10 uM relative to control; conditions: values are per cent of control
Outline: as §1

[7] = system: COLO 205; assay: Growth inhibition of human COLO205 cells at 10 uM relative to control; conditions: values are per cent of control
Outline: as §1

[8] = system: SK-MEL-28; assay: Growth inhibition of human SK-MEL-28 cells at 10 uM relative to control; conditions: values are per cent of control
Outline: as §1

[9] = system: Malme-3M; assay: Growth inhibition of human MALME-3M cells at 10 uM relative to control; conditions: values are per cent of control
Outline: as §1

[10] = system: OVCAR-5; assay: Growth inhibition of human OVCAR5 cells at 10 uM relative to control; conditions: values are per cent of control
Outline: as §1

[11] = system: BT-549; assay: Growth inhibition of human BT549 cells at 10 uM relative to control; conditions: values are per cent of control
Outline: as §1

[12] = system: T47D; assay: Growth inhibition of human T47D cells at 10 uM relative to control; conditions: values are per cent of control
Outline: (§2)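 Single-dose NCI human tumour cell line screen, run by the NIH. Percent inhibition of cell line growth was calculated by comparison with untreated samples.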

[13] = system: TK-10; assay: Growth inhibition of human TK10 cells at 10 uM relative to control; conditions: values are per cent of control
Outline: as §2

[14] = system: Melanoma cell; assay: cells; conditions: Homo sapiens
[15] = system: NCI/ADR-RES; assay: Growth inhibition of human NCI/ADR-RES cells at 10 uM relative to control; conditions: values are per cent of control
Outline: as §1

[16] = system: U-251; assay: Growth inhibition of human U251 cells at 10 uM relative to control; conditions: values are per cent of control
Outline: as §2

[17] = system: MDA-MB-231; assay: Growth inhibition of human MDA-MB-231 cells at 10 uM relative to control; conditions: values are per cent of control
Outline: as §1

[18] = system: MCF7; assay: Growth inhibition of human MCF7 cells at 10 uM relative to control; conditions: values are per cent of control
Outline: as §1

[19] = system: MOLT-4; assay: Growth inhibition of human MOLT4 cells at 10 uM relative to control; conditions: values are per cent of control
Outline: as §1

[20] = system: K562; assay: Growth inhibition of human K562 cells at 10 uM relative to control; conditions: values are per cent of control
Outline: as §1

[21] = system: NCI-H522; assay: Growth inhibition of human NCI-H522 cells at 10 uM relative to control; conditions: values are per cent of control
Outline: as §1

[22] = system: PC-3; assay: Growth inhibition of human PC3 cells at 10 uM relative to control; conditions: values are per cent of control
Outline: as §1

[23] = cells; conditions: Homo sapiens, Cancer cell lines; remark: listed apart in the source
[24] = system: HOP-92; assay: Growth inhibition of human HOP92 cells at 10 uM relative to control; conditions: values are per cent of control
Outline: as §1

[25] = cells; conditions: Homo sapiens, Cancer cell lines; remark: listed apart in the source
[26] = system: HCC 2998; assay: Growth inhibition of human HCC2998 cells at 10 uM relative to control; conditions: values are per cent of control
Outline: as §1

[27] = system: UACC-62; assay: Growth inhibition of human UACC62 cells at 10 uM relative to control; conditions: values are per cent of control
Outline: as §2

[28] = system: HL-60(TB); assay: Growth inhibition of human HL-60(TB) cells at 10 uM relative to control; conditions: read-out: INH
Outline: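 Single-dose cell line screen run by the NCI (NIH) in its human cancer cell line panel, which includes the leukemia line HL-60(TB). Percent growth inhibition was calculated by comparison with untreated samples.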

[29] = cells; conditions: Homo sapiens, Cancer cell lines; remark: listed apart in the source
[30] = system: OVCAR-4; assay: Growth inhibition of human OVCAR4 cells at 10 uM relative to control; conditions: values are per cent of control
Outline: as §1

[31] = system: DU-145; assay: Growth inhibition of human DU145 cells at 10 uM relative to control; conditions: values are per cent of control
Outline: as §1

[32] = system: SF-295; assay: Growth inhibition of human SF295 cells at 10 uM relative to control; conditions: values are per cent of control
Outline: as §1

Compound: O=C(/C=C/c1cn(CC(=O)Nc2ccccc2)nn1)NO
- growth percent at 10 µM [1]: 90%
- growth, % of control at 10 µM [2]: 43.1%
- growth, % of control at 10 µM [3]: 60%
- growth, % of control at 10 µM [4]: 113%
- growth, % of control at 10 µM [5]: 82.8%
- growth, % of control at 10 µM [6]: 91.2%
- growth, % of control at 10 µM [7]: 117%
- growth, % of control at 10 µM [8]: 93.4%
- growth, % of control at 10 µM [9]: 21.4%
- growth, % of control at 10 µM [10]: 79%
- growth, % of control at 10 µM [11]: 83.6%
- growth, % of control at 10 µM [12]: 56.6%
- growth, % of control at 10 µM [13]: 101%
- inhibition at 10 µM [14]: 69%
- growth, % of control at 10 µM [15]: 13.4%
- growth, % of control at 10 µM [16]: 86.6%
- growth, % of control at 10 µM [17]: 104%
- growth, % of control at 10 µM [18]: 95.8%
- growth, % of control at 10 µM [19]: 62.2%
- growth, % of control at 10 µM [20]: 86%
- growth, % of control at 10 µM [21]: 41%
- growth, % of control at 10 µM [22]: 79.7%
- growth percent at 10 µM [23]: 71%
- growth, % of control at 10 µM [24]: 67.8%
- inhibition at 10 µM [25]: 68%
- growth, % of control at 10 µM [26]: 83.5%
- growth, % of control at 10 µM [27]: 70.8%
- growth, % of control at 10 µM [28]: 153%
- inhibition at 10 µM [29]: 89%
- growth, % of control at 10 µM [30]: 83.7%
- growth, % of control at 10 µM [31]: 87.8%
- growth, % of control at 10 µM [32]: 81.3%

Reference: ChEMBL document CHEMBL1140227, “Histone deacetylase inhibitors through click chemistry” (J Med Chem, 2008)
